Screening results as filed in PubChem.
KCNK9 inh – KCNK9 potassium channel inhibitors, primary screen, HEK293 cells, thallium flux | Potassium channel subfamily K member 9 (Homo sapiens), Q9NPC2 | FluxOR thallium flux fluorescence; active compounds read low | B-score at 10 µM | hit rate 1.2% among 310,000;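 active = ratio B-score over 3 SD below the library mean, with starting fluorescence within 5 SD of its mean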;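 also: negative B-score means less thallium flux so channel inhibition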
Kir21 inh – inhibitors of mouse Kir2.1 inward-rectifier potassium channel | Inward rectifier potassium channel 2 (Mus musculus), P35561 | HEK293-Kir2.1, FluxOR thallium flux fluorescence; active compounds read low | B-score at 10 µM | hit rate 0.85% among 310,000 | AID 1672, 2009;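 active = fluorescence ratio B-score at or below minus 3 SD of library scores, with starting-brightness B-score within 2 SD, cut at about -4.2 in these data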;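 also: channel flux triggered by added potassium and thallium sulfate stimulus; B-score of peak minus minimum fluorescence over baseline after thallium stimulus; more negative B-score means stronger Kir2.1 block with less thallium influx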
KCNQ1 block – inhibitors of human KCNQ1 channel, primary screen, cell-based, thallium flux, high-throughput; Potassium voltage-gated channel subfamily KQT member 1 (Homo sapiens), P51787; CHO-K1 KCNQ1, FluxOR thallium flux fluorescence; active compounds read high; B-score at 10 µM; hit rate 1.3% among 310,000; AID 2642, 2010;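 active = compounds whose thallium flux B-score, printed positive for inhibition, exceeds three library SD while starting fluorescence stays within three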;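 also: channel opened by potassium depolarization with thallium stimulus after 20 min compound exposure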
Target sequence (P51787 whole entry, looked up): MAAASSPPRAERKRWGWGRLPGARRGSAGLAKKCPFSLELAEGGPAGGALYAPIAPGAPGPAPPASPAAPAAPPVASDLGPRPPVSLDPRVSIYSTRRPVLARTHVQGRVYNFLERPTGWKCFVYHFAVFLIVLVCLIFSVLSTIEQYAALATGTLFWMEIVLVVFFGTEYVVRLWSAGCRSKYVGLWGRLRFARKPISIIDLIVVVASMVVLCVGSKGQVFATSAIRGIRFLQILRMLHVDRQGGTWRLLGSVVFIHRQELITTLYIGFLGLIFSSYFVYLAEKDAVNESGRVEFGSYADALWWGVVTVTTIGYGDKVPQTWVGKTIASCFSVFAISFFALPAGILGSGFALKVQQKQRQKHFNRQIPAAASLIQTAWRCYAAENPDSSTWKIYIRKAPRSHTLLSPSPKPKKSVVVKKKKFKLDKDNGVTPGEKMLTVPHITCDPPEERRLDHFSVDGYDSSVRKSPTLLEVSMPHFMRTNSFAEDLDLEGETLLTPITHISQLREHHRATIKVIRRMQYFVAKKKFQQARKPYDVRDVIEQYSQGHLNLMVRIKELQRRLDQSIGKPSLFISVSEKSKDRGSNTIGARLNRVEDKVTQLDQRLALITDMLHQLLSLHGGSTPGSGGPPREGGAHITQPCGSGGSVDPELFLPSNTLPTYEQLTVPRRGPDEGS
KCNK3 inh – human KCNK3 channel inhibitors, primary screen, CHO cells, FluxOR thallium flux, B-score. B-score at 10 µM. FluxOR fluorescence; active compounds read low. hit rate 0.84% among 340,000. AID 602410, 2012;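 active = B-score under library mean minus 4 SD, starting fluorescence ratio at most library mean plus 5 SD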;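 also: more negative B-score means stronger inhibition of thallium flux through KCNK3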
hERG rescue – hERG rescue from dofetilide block, primary screen, cell-based, CHO-hERG, FluxOR thallium flux, dofetilide IC70 | Voltage-gated inwardly rectifying potassium channel KCNH2 (Homo sapiens), Q12809 | dofetilide IC70 present | activation (rescue from dofetilide block), less the hit threshold, % at 10 µM | hit rate 0.51% among 310,000 | AID 1511, 2009;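 active = activation above the mean of controls blocked by dofetilide plus 5 SD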;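 also: thallium influx through hERG after potassium depolarization seen as dye fluorescence rise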
KCNQ1 act – potentiators or activators of KCNQ1 channel, primary screen, cell-based, thallium flux, high-throughput. CHO-K1 KCNQ1, thallium flux FluxOR fluorescence; active compounds read high. B-score at 10 µM. AID 2648, 2010. hit rate 0.35% among 310,000;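 active = fluorescence ratio B-score, a plate-corrected score, at least three library SD, with initial intensity B-score within 5 SD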
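System: CHO-K1 cells stably expressing KCNQ1 / Medium: assay buffer for compound exposure, DMSO matched across wells / Reagent: thallium- and potassium-containing depolarizing buffer / Compound: one concentration, matched DMSO / Incubation: 20 min compound pretreatment at room temperature / Measured by: kinetic FluxOR fluorescence, 10 s baseline plus 110 s post-stimulus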
* marks the source's active call; other numbers are inactive results; i = inactive; x = no result given. This is a sample that favours compounds with a hit; in the whole collection about 3.7% have one here.

SMILES	KCNK9 inh	Kir21 inh	KCNQ1 block	KCNK3 inh	hERG rescue	KCNQ1 act
CCC(C)N1CCN(S(=O)(=O)Cc2ccccc2)CC1 (stereo unspecified)	i	2	i	i	-2	i
CCN(CC)S(=O)(=O)c1cccc(C(=O)NC2CCCCC2)c1	i	0.1	i	i	-12	i
O=C(Nc1ccccc1Sc1ccccc1)C1CCCO1 (stereo unspecified)	i	-4.8*	i	i	-5	i
Cc1ccc(NC(=O)Nc2ccc3c(c2)CCC3)cc1	i	-0.4	i	i	-11	i
CN=C(Nc1cc(Cl)ccc1Cl)SC1CC(=O)N(c2ccc(C(=O)OC)cc2)C1=O (stereo unspecified)	-8*	-1.2	i	i	-12	i
Cc1nn(C(=O)c2cccc([N+](=O)[O-])c2)c(C)c1Cl	i	0.93	i	i	-4	i
O=[N+]([O-])c1cccc(S(=O)(=O)NCc2ccncc2)c1	i	0.11	i	i	-14	i
O=S(=O)(c1cccc(F)c1)N1CCN(c2ncnc3scc(-c4ccc(F)cc4)c23)CC1	i	1.6	i	i	-15	i
O=C(CSc1nc2nc(-c3cccs3)cc(C(F)(F)F)c2c(=O)[nH]1)Nc1ccc(F)c(F)c1	i	1.3	7*	i	-15	i
CS(=O)(=O)N(CC(=O)N1CCc2ccccc2C1)c1cccc(F)c1	i	-4.2*	i	i	11*	i
CCOc1cc(CNCc2ccncc2)cc(Br)c1OCc1ccc(F)cc1	i	-13*	i	i	-23	i
Cc1cc(=O)oc2cc(OC(C)C)ccc12	i	2.9	i	i	-13	i
COC(=O)CN(c1ccc(OCc2ccccc2)cc1)S(C)(=O)=O	i	0.51	i	i	-2	i
CCN(CC)S(=O)(=O)c1ccc(NC(=O)c2cnccn2)cc1	i	1.2	i	i	-1	i
CC(=O)Nc1ccc(NC(=O)CSCc2ccccc2Cl)cc1	i	-0.25	i	i	-8	i
CCc1cccc(CC)c1C(O)c1cccnc1 (stereo unspecified)	i	-4.6*	i	i	-6	i
C/C(=N\NC(=O)c1cccc(F)c1)c1ccc(Br)s1	i	-0.01	i	i	-6	11*
Cc1ccc(CN2CCCC(CO)(Cc3ccccc3C)C2)s1 (stereo unspecified)	i	-4.4*	i	i	-6	i
OC(CNCCc1ccc(Cl)cc1)COc1cc(Cl)ccc1Cl (stereo unspecified)	i	-14*	9*	i	-17	i
CC(C)CS(=O)(=O)C1=NSC2=NC(=O)/C(=C\c3ccc(OC(=O)c4ccco4)cc3)C(=N)N21	i	-4.4*	i	i	-8	i
O=C(CSc1nccc(=O)[nH]1)Nc1cccc2ccccc12	i	-0.58	i	i	-9	i
CC1(c2ccccc2)CC(c2ccccc2)=Nc2nonc2N1 (stereo unspecified)	i	-4.4*	i	i	-10	i
CC(C)(C)c1cc(CCC(=O)NNC(=S)NC(=O)c2ccccc2)cc(C(C)(C)C)c1O	i	0.07	i	i	-8	36*
COc1ccccc1C(=O)NCCSCc1c(F)cccc1Cl	i	-1.3	i	i	-11	i
O=c1ccc(S(=O)(=O)N2CCCC2)cn1Cc1ccc(F)cc1	x	x	x	i	x	x
SMILES	KCNK9 inh	Kir21 inh	KCNQ1 block	KCNK3 inh	hERG rescue	KCNQ1 act
CCOC(=O)c1cc([N+](=O)[O-])sc1NC(=O)c1ccc(S(=O)(=O)N2CC3(C)CC2CC(C)(C)C3)cc1 (stereo unspecified)	i	1.3	8*	i	-12	i
CCN1CCN(c2ccc(NC(=O)COc3ccc([N+](=O)[O-])cc3)cc2)CC1	i	-1.2	i	i	-3	i
CC(C)C[C@@H](CO)N1CCN(CC(C)C)CCC1=O	i	2.1	i	i	5.7*	i
CN(C(=O)c1ccccc1F)C(c1ccccc1)c1ccccc1	i	-7.2*	i	i	-18	i
C=CCNc1nc(Nc2ccc([N+](=O)[O-])cc2)nc(OC)n1	i	0.65	i	i	-7	i
CCCCNCCOCCOc1ccccc1-c1ccccc1	i	-10*	i	i	-3	i
CCOC(=O)c1cc(CC)sc1NC(=O)CN1CCN(C(=O)c2ccco2)CC1	i	1.2	i	i	-32	23*
CCOc1ccccc1NC(=O)C(=O)CC(=O)c1cccc(OC)c1	i	0.81	i	i	12*	16*
CNC(=S)Nc1cccc([N+](=O)[O-])c1	i	0.52	i	i	-6	i
COc1ccc(C(=O)Nn2c(SCC(=O)NC3CCCCC3)nc3ccccc3c2=O)cc1	i	-2.3	i	i	-6	i
COC(=O)c1ccc(/C=N\N2CCN(c3ccccc3)CC2)cc1	i	-0.15	i	i	-9	i
CC(/C=N/n1c(C2CCCCC2)n[nH]c1=S)=C\c1ccccc1	i	-0.02	i	i	-8	21*
N#CCC(=O)N/N=C/c1cn(Cc2ccccc2C#N)c2ccccc12	i	0	i	i	1	i
CCOC(=O)c1sc(NC(=O)C(CC)Sc2nnc3c4ccccc4n(C(C)C)c3n2)nc1C (stereo unspecified)	x	x	x	-11*	x	x
CCn1c(COc2cccc3ccccc23)nnc1SCC(=O)OC1CCCCC1	i	-1.2	10*	i	-32	i
Cc1nonc1NC(=O)CSc1nnc(N)s1	i	-0.94	i	i	1	i
CC[C@@](C)(NS(=O)(=O)OCC(Cl)(Cl)Cl)c1ccccc1	i	-5.1*	i	i	-8	i
CCN(CC(=O)NCCc1ccc(S(N)(=O)=O)cc1)Cc1nc2ccccc2c(=O)[nH]1	i	-0.13	i	i	4.8*	i
Cc1nn(C(C)C)c(C)c1CN1CCC(C(=O)Nc2cccc(-c3cccc(F)c3)c2)CC1	i	-0.01	i	i	-6	i
Cc1ccc(C2=CSC3=NS(=O)(=O)CCN23)cc1	i	-1.5	i	i	1	9*
CCN(C(=O)c1ccc(S(=O)(=O)N2CCC(C)CC2)cc1)C1CCS(=O)(=O)C1 (stereo unspecified)	i	-1	i	i	-6	i
